Test results from ChEMBL document CHEMBL1124235, “3-Phenoxypyridine 1-oxides as anticonvulsant agents” (1988).
The source made the active and inactive calls. The rule behind the calls is not given here.

Tests used:
Mus musculus [1] = assay: Dose required to protect Mice against tonic extension produced by maximal electroshock (MES) at 30 min post administration; format: functional; conditions: 0.5 h, read-out: MED
In short: (§1)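 Male Swiss-Webster mice (25–32 g), with food and water before testing, were dosed ip, the compound being in water or suspended in 0.29% Methocel. Doses were counted as free base, at levels of 10, 30, 100, 300 or >300 mg/kg, with n = 5. At 30 min, 90 mA, 1 ms monophasic pulses at 100 Hz were given through ear clips for 0.2 s. Value is the lowest dose protecting ≥2 mice from tonic hind-limb extension.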

Mus musculus [2] = assay: Dose at which mouse exhibited ataxia using the inverted screen procedure at 30 min post administration; format: functional
In short: (§2)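 Mice (n = 5 per dose) were scored 30 min after dosing at levels of 10, 30, 100, 300 or >300 mg/kg. They were placed on an inverted wire-mesh square, and impaired mice fall off.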

Mus musculus [3] = assay: Increase in spontaneous locomotion activity after intraperitoneal administration in mice at a dose of 30 mg/Kg; format: functional
In short: (§3)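 After ip injection, spontaneous locomotor activity was recorded automatically over a 1-h period beginning 20 min after dosing, with nine or more mice per dose group. Values are percent change from saline-treated mice.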

Mus musculus [4] = assay: Number of mice falling from an inverted wire mesh during a 1-min test period 20 min after ip administration at a dose of 10 mg/Kg in ataxia (inverted screen test); - denotes 'no animals fell'; format: functional, organism-based
In short: (§4)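 Mice were dosed ip and placed on an inverted wire mesh 20 min after injection, for a 1-min test. The number of mice that fell per dose group was counted, and a dash means none fell.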

Mus musculus [5] = assay: Dose required to protect Mice against tonic extension produced by maximal electroshock (MES) at 30 min post administration.; format: functional; conditions: 0.5 h, read-out: MED; in short: as §1
Mus musculus [6] = assay: Increase in spontaneous locomotion activity after intraperitoneal administration in mice at a dose of 10 mg/Kg; format: functional; in short: as §3
Mus musculus [7] = assay: Increase in spontaneous locomotion activity after intraperitoneal administration in mice at a dose of 100 mg/Kg; format: functional; in short: as §3
Mus musculus [8] = assay: Number of mice falling from an inverted wire mesh during a 1-min test period 20 min after ip administration at a dose of 30 mg/Kg in ataxia (inverted screen test); - denotes 'no animals fell'; format: functional, organism-based; in short: as §4
Mus musculus [9] = assay: Dose at which mouse exhibited ataxia using the inverted screen procedure at 30 min post administration.; format: functional; in short: as §2
Mus musculus [10] = assay: Number of mice falling from an inverted wire mesh during a 1-min test period 20 min after ip administration at a dose of 100 mg/Kg in ataxia (inverted screen test); 3/9; format: functional; in short: as §4
Mus musculus [11] = assay: Anticonvulsant activity by maximal electroshock test(MES) in mouse by ip administration at 0.5 hr postdosing
Mus musculus [12] = assay: Number of mice falling from an inverted wire mesh during a 1-min test period 20 min after ip administration at a dose of 60 mg/Kg in ataxia (inverted screen test); 6/12; format: functional; in short: as §4
Mus musculus [13] = assay: Increase in spontaneous locomotion activity after intraperitoneal administration in mice at a dose of 20 mg/Kg; format: functional; in short: as §3
Mus musculus [14] = assay: Increase in spontaneous locomotion activity after intraperitoneal administration in mice at a dose of 5 mg/Kg; format: functional; in short: as §3
Mus musculus [15] = assay: Increase in spontaneous locomotion activity after intraperitoneal administration in mice at a dose of 60 mg/kg; format: functional; in short: as §3
Rattus norvegicus [16] = assay: Anticonvulsant activity by maximal electroshock test(MES) in rat by po administration at 1 hr postdosing; format: functional
Rattus norvegicus [17] = assay: Ataxia produced by […] in rat by po administration at 1 hr post dosing; format: functional
In short: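 Rats were dosed orally and checked 1.0 h afterwards. Ataxia was judged by visual (subjective) observation, not by rotarod. ED50 was calculated by probit analysis of quantal data from four dose groups of eight rats each, with 95% confidence intervals.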

Mus musculus [18] = assay: Number of mice falling from an inverted wire mesh during a 1-min test period 20 min after ip administration at a dose of 20 mg/Kg in ataxia (inverted screen test); 1/12; format: functional; in short: as §4
Mus musculus [19] = assay: Ataxia produced by rotarod ataxia test (ROT) in mouse by po administration at 0.5 hr post dosing
Mus musculus [20] = assay: Increase in spontaneous locomotion activity after intraperitoneal administration in mice at a dose of 40 mg/kg; format: functional; in short: as §3
Mus musculus [21] = assay: Ataxia produced by rotarod ataxia test (ROT) in mouse by ip administration at 0.5 hr post dosing
Mus musculus [22] = assay: Anticonvulsant activity by maximal electroshock test(MES) in mouse by po administration at 0.5 hr postdosing
Mus musculus [23] = assay: Number of mice falling from an inverted wire mesh during a 1-min test period 20 min after ip administration at a dose of 40 mg/Kg in ataxia (inverted screen test); 1/12; format: functional; in short: as §4
Mus musculus [24] = assay: Number of mice falling from an inverted wire mesh during a 1-min test period 20 min after ip administration at a dose of 10 mg/Kg in ataxia (inverted screen test ); - denotes 'no animals fell'; format: functional, organism-based; in short: as §4
Mus musculus [25] = assay: Number of mice falling from an inverted wire mesh during a 1-min test period 20 min after ip administration at a dose of 100 mg/Kg in ataxia (inverted screen test); - denotes 'no animals fell'; format: functional, organism-based; in short: as §4
Mus musculus [26] = assay: Number of mice falling from an inverted wire mesh during a 1-min test period 20 min after ip administration at a dose of 30 mg/Kg in ataxia (inverted screen test); 1/9; format: functional; in short: as §4
Mus musculus [27] = assay: Number of mice falling from an inverted wire mesh during a 1-min test period 20 min after ip administration at a dose of 100 mg/Kg in ataxia (inverted screen test); 2/9; format: functional; in short: as §4
Mus musculus [28] = assay: Number of mice falling from an inverted wire mesh during a 1-min test period 20 min after ip administration at given dose in ataxia (inverted screen test) at 100 mg/kg; - denotes 'no animals fell'; format: functional, organism-based; parameters: dose 100 mg/kg; in short: as §4
Mus musculus [29] = assay: Increase in spontaneous locomotion activity after intraperitoneal administration in mice; at 100 mg/kg; format: functional; in short: as §3
Mus musculus [30] = assay: Number of mice falling from an inverted wire mesh during a 1-min test period 20 min after ip administration at given dose in ataxia (inverted screen test) at 20 mg/kg; - denotes 'no animals fell'; format: functional, organism-based; parameters: dose 20 mg/kg; in short: as §4
Mus musculus [31] = assay: Increase in spontaneous locomotion activity after intraperitoneal administration in mice; 40 mg/kg; format: functional; in short: as §3
Mus musculus [32] = assay: Increase in spontaneous locomotion activity after intraperitoneal administration in mice at 20 mg/kg; format: functional; in short: as §3
Mus musculus [33] = assay: Number of mice falling from an inverted wire mesh during a 1-min test period 20 min after ip administration at given dose in ataxia (inverted screen test) at 10 mg/kg; - denotes 'no animals fell'; format: functional, organism-based; parameters: dose 10 mg/kg; in short: as §4
Mus musculus [34] = assay: Increase in spontaneous locomotion activity after intraperitoneal administration in mice at 10 mg/kg; no change; format: functional, organism-based; parameters: dose 10 mg/kg; in short: as §3
Mus musculus [35] = assay: Number of mice falling from an inverted wire mesh during a 1-min test period 20 min after ip administration at given dose in ataxia (inverted screen test) at 40 mg/kg; - denotes 'no animals fell'; format: functional, organism-based; parameters: dose 40 mg/kg; in short: as §4

O=Cc1cc[n+]([O-])cc1Oc1ccccc1
minimal effective dose (Mus musculus [1]): 300 mg/kg | MAD (Mus musculus [2]): >300 mg/kg

c1ccc2c(c1)Cc1ccncc1O2
minimal effective dose (Mus musculus [1]): 100 mg/kg | MAD (Mus musculus [2]): 300 mg/kg

Cc1ccc(Oc2ccccc2)c[n+]1[O-]
Change (Mus musculus [3]): 96% | Activity (Mus musculus [4]): Not toxic | minimal effective dose (Mus musculus [5]): 100 mg/kg | Change (Mus musculus [6]): 32% | Change (Mus musculus [7]): 134% | Activity (Mus musculus [8]): Not toxic | MAD (Mus musculus [9]): 300 mg/kg | Activity (Mus musculus [10]): 3

N#Cc1cc[n+]([O-])cc1Oc1ccccc1
minimal effective dose (Mus musculus [1]): 300 mg/kg | MAD (Mus musculus [2]): 300 mg/kg

Cc1cc[n+]([O-])cc1Oc1ccccc1
ED50 (Mus musculus [11]): 23 mg/kg | Activity (Mus musculus [12]): 6 | Change (Mus musculus [13]): 75% | minimal effective dose (Mus musculus [1]): 30 mg/kg | Activity (Mus musculus [4]): Not toxic | Change (Mus musculus [14]): 12% | Change (Mus musculus [15]): 63% | MAD (Mus musculus [2]): 100 mg/kg | Change (Mus musculus [6]): 55% | ED50 (Rattus norvegicus [16]): 11 mg/kg | ED50 (Rattus norvegicus [17]): 75 mg/kg | Activity (Mus musculus [18]): 1 | ED50 (Mus musculus [19]): 300 mg/kg | Change (Mus musculus [20]): 92% | ED50 (Mus musculus [21]): 76 mg/kg | ED50 (Mus musculus [22]): 85 mg/kg | Activity (Mus musculus [23]): 1

[O-][n+]1cccc(Oc2ccccc2)c1
Change (Mus musculus [3]): 45% | minimal effective dose (Mus musculus [1]): 100 mg/kg | MAD (Mus musculus [2]): 300 mg/kg | Change (Mus musculus [6]): 19% | Activity (Mus musculus [24]): Not toxic | Change (Mus musculus [7]): 122% | Activity (Mus musculus [25]): Not toxic | Activity (Mus musculus [26]): 1

[O-][n+]1ccc(Cl)c(Oc2ccccc2)c1
minimal effective dose (Mus musculus [1]): > 300 mg/kg | MAD (Mus musculus [2]): 300 mg/kg

Cc1cc(Oc2ccccc2)c[n+]([O-])c1
Change (Mus musculus [3]): 186% | minimal effective dose (Mus musculus [1]): 100 mg/kg | Activity (Mus musculus [4]): Not toxic | MAD (Mus musculus [2]): 300 mg/kg | Change (Mus musculus [6]): 87% | Change (Mus musculus [7]): 228% | Activity (Mus musculus [25]): Not toxic | Activity (Mus musculus [8]): Not toxic

O=c1c2ccccc2oc2c[n+]([O-])ccc12
minimal effective dose (Mus musculus [1]): > 300 mg/kg | MAD (Mus musculus [2]): 300 mg/kg

Cc1cc[n+]([O-])cc1Oc1ccc(Cl)cc1
minimal effective dose (Mus musculus [1]): 100 mg/kg | MAD (Mus musculus [2]): 100 mg/kg

CCc1cc[n+]([O-])cc1Oc1ccccc1
minimal effective dose (Mus musculus [1]): 30 mg/kg | MAD (Mus musculus [2]): 100 mg/kg

O=C(O)c1cc[n+]([O-])cc1Oc1ccccc1
minimal effective dose (Mus musculus [1]): > 300 mg/kg | MAD (Mus musculus [2]): >300 mg/kg

[O-][n+]1ccc(CO)c(Oc2ccccc2)c1
minimal effective dose (Mus musculus [1]): 300 mg/kg | MAD (Mus musculus [2]): 30 mg/kg

Cc1ccc(Oc2c[n+]([O-])ccc2C)cc1
minimal effective dose (Mus musculus [1]): 300 mg/kg | MAD (Mus musculus [2]): 300 mg/kg

[O-][n+]1ccc(C2CCCCC2)c(Oc2ccccc2)c1
minimal effective dose (Mus musculus [1]): > 300 mg/kg | MAD (Mus musculus [2]): 300 mg/kg

Cc1c(Oc2ccccc2)ccc[n+]1[O-]
Change (Mus musculus [3]): 25% | minimal effective dose (Mus musculus [1]): 300 mg/kg | Activity (Mus musculus [4]): Not toxic | MAD (Mus musculus [2]): 300 mg/kg | Change (Mus musculus [6]): 48% | Activity (Mus musculus [27]): 2 | Change (Mus musculus [7]): 184% | Activity (Mus musculus [8]): Not toxic

COc1ccc(Oc2c[n+]([O-])ccc2C)cc1
minimal effective dose (Mus musculus [1]): 300 mg/kg | MAD (Mus musculus [2]): 300 mg/kg

CC(C)c1cc[n+]([O-])cc1Oc1ccccc1
minimal effective dose (Mus musculus [1]): 30 mg/kg | MAD (Mus musculus [2]): 100 mg/kg

CC(C)(C)c1cc[n+]([O-])cc1Oc1ccccc1
minimal effective dose (Mus musculus [1]): 30 mg/kg | MAD (Mus musculus [2]): 100 mg/kg

O=S(=O)(O)O.c1ccc(Oc2cccnc2)cc1
Activity (Mus musculus [28]): Not toxic | minimal effective dose (Mus musculus [1]): 100 mg/kg | Change (Mus musculus [29]): 15% | Activity (Mus musculus [30]): Not toxic | MAD (Mus musculus [2]): 300 mg/kg | Change (Mus musculus [31]): 53% | Change (Mus musculus [32]): 28% | Activity (Mus musculus [33]): Not toxic | Activity (Mus musculus [34]): inactive | Activity (Mus musculus [35]): Not toxic

OCc1ccncc1Oc1ccccc1
minimal effective dose (Mus musculus [1]): 300 mg/kg | MAD (Mus musculus [2]): 300 mg/kg
